{"source": "ChEMBL document CHEMBL1141097", "about": "“Indole-3-acetic acid antagonists of the prostaglandin D2 receptor CRTH2” (J Med Chem, 2005)", "key": {"[1]": {"biological_target": "T1, Prostaglandin D2 receptor 2 (Homo sapiens, UniProt Q9Y5Y4)", "T1 sequence (Q9Y5Y4 whole entry)": "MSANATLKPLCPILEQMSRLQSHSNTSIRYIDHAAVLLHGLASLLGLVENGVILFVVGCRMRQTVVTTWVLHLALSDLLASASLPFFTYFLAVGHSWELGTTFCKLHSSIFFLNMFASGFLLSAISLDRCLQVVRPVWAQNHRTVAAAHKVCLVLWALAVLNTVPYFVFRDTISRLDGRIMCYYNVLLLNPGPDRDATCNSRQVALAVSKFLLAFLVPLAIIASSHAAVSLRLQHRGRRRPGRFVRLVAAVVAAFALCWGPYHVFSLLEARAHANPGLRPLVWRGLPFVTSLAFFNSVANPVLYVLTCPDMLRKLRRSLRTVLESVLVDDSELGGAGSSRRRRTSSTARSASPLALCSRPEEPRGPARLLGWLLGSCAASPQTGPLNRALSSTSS", "assay": "Concentration required to inhibit PGD-2 (10 nM) stimulated [Ca2+] flux in CHO cells expressing human CRTH2 receptor", "format": "cell-based", "procedure,_shortened": "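CHO cells expressing human CRTH2 were stimulated with 10 nM PGD2 and calcium mobilization was read. Inhibition is expressed as IC50. Antagonism was also tested by parallel shifts of the PGD2 dose–response curve with increasing antagonist (pA2).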"}, "[2]": {"biological_target": "T1, Prostaglandin D2 receptor 2", "assay": "Binding affinity towards human CRTH2 receptor expressed in CHO cells", "format": "cell-based", "procedure,_shortened": "(§1)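 Radioligand binding on membranes from CHO cells expressing recombinant human CRTH2 or human DP receptor, reported as Ki.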"}, "[3]": {"biological_target": "T2, Prostaglandin D2 receptor (Homo sapiens, UniProt Q13258)", "T2 sequence (Q13258 whole entry)": "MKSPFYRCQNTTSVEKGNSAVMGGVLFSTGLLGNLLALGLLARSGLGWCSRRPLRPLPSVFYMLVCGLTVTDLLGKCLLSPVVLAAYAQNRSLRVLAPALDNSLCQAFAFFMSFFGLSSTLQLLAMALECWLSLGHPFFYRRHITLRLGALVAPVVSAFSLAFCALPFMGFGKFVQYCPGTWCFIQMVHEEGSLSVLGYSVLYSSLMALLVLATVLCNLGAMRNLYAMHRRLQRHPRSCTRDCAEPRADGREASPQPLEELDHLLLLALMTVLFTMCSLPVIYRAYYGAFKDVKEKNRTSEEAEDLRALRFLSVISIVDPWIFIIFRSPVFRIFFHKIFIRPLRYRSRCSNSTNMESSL", "assay": "Binding affinity towards human DP receptor expressed in CHO cells", "format": "cell-based", "procedure,_shortened": "as §1"}, "[4]": {"assay": "Time taken by the compound to reach its maximum concentration in plasma upon p.o. dose of 10 mg/kg in rats", "format": "ADME, organism-based", "design": "dose 10 mg/kg, route oral", "details": "rat, po", "procedure,_shortened": "(§2)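 Rats given a single dose, 1 mg/kg intravenous or 10 mg/kg oral, then sampled for plasma levels. Cmax, Tmax and AUCinf come from the plasma concentration–time profile.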"}, "[5]": {"assay": "Area under curve for the compound upon i.v. dose of 1 mg/kg in rats", "format": "ADME, organism-based", "design": "dose 1 mg/kg, route intravenous", "details": "rat, in vivo, iv", "procedure,_shortened": "as §2"}, "[6]": {"assay": "Maximum plasma concentration upon i.v. dose of 1 mg/kg in rats", "format": "ADME, organism-based", "design": "dose 1 mg/kg, route intravenous", "details": "rat, iv", "procedure,_shortened": "as §2"}, "[7]": {"assay": "Maximum plasma concentration upon p.o. dose of 10 mg/kg in rats", "format": "ADME, organism-based", "design": "dose 10 mg/kg, route oral", "details": "rat, po", "procedure,_shortened": "as §2"}, "[8]": {"assay": "Oral bioavailability upon p.o. dose of 10 mg/kg in rats", "format": "ADME, organism-based", "details": "rat, in vivo"}, "[9]": {"assay": "Area under curve for the compound upon p.o. dose of 10 mg/kg in rats", "format": "ADME, organism-based", "design": "dose 10 mg/kg, route oral", "details": "rat, in vivo, po", "procedure,_shortened": "as §2"}, "[10]": {"biological_target": "T1, Prostaglandin D2 receptor 2", "assay": "Binding affinity towards human CRTH2 receptor expressed in CHO cells; range 25 nM to 8 uM", "format": "cell-based"}, "[11]": {"biological_target": "T1, Prostaglandin D2 receptor 2", "assay": "In vitro agonist potency towards human CRTH2 receptor expressed in CHO cells; range 15 to 50 nM"}}}
{"smiles": "Cc1ccc(S(=O)(=O)n2c(C)c(CC(=O)O)c3cc(F)ccc32)cc1", "values": [{"measurement": "IC50", "setting": "[1]", "value": 2180, "unit": "nM"}, {"measurement": "Ki", "setting": "[2]", "value": 457, "unit": "nM"}, {"measurement": "Ki", "setting": "[3]", "value": "> 10000", "unit": "nM"}]}
{"smiles": "Cc1nc(S(=O)(=O)n2c(C)c(CC(=O)O)c3cc(F)ccc32)cn1C", "values": [{"measurement": "IC50", "setting": "[1]", "value": "> 10000", "unit": "nM"}, {"measurement": "Ki", "setting": "[2]", "value": 2980, "unit": "nM"}, {"measurement": "Ki", "setting": "[3]", "value": "> 10000", "unit": "nM"}]}
{"smiles": "CCCCS(=O)(=O)n1c(C)c(CC(=O)O)c2cc(F)ccc21", "values": [{"measurement": "IC50", "setting": "[1]", "value": 842, "unit": "nM"}, {"measurement": "Ki", "setting": "[2]", "value": 634, "unit": "nM"}, {"measurement": "Ki", "setting": "[3]", "value": "> 10000", "unit": "nM"}]}
{"smiles": "Cc1c(CC(=O)O)c2cc(F)ccc2n1S(=O)(=O)c1cccc(F)c1", "values": [{"measurement": "IC50", "setting": "[1]", "value": 639, "unit": "nM"}, {"measurement": "Ki", "setting": "[2]", "value": 225, "unit": "nM"}, {"measurement": "Ki", "setting": "[3]", "value": 6890, "unit": "nM"}]}
{"smiles": "Cc1c(CC(=O)O)c2cc(F)ccc2n1S(=O)(=O)c1ccc(S(C)(=O)=O)cc1", "values": [{"measurement": "Tmax", "setting": "[4]", "value": 1.8, "unit": "h"}, {"measurement": "IC50", "setting": "[1]", "value": 158, "unit": "nM"}, {"measurement": "AUC", "setting": "[5]", "value": 619, "unit": "ng·h/mL"}, {"measurement": "Cmax", "setting": "[6]", "value": 1800, "unit": "ng/mL"}, {"measurement": "Cmax", "setting": "[7]", "value": 332, "unit": "ng/mL"}, {"measurement": "bioavailability", "setting": "[8]", "value": 56, "unit": "%"}, {"measurement": "Ki", "setting": "[2]", "value": 68, "unit": "nM"}, {"measurement": "AUC", "setting": "[9]", "value": 3480, "unit": "ng·h/mL"}, {"measurement": "Ki", "setting": "[3]", "value": "> 10000", "unit": "nM"}]}
{"smiles": "Cc1c(CC(=O)O)c2cc(F)ccc2n1S(=O)(=O)c1ccccc1", "values": [{"measurement": "IC50", "setting": "[1]", "value": 987, "unit": "nM"}, {"measurement": "Ki", "setting": "[2]", "value": 250, "unit": "nM"}, {"measurement": "Ki", "setting": "[3]", "value": 4860, "unit": "nM"}]}
{"smiles": "Cc1c(CC(=O)O)c2cc(F)ccc2n1S(=O)(=O)c1ccc(Cl)cc1", "values": [{"measurement": "IC50", "setting": "[1]", "value": 26, "unit": "nM"}, {"measurement": "Ki", "setting": "[2]", "value": 29, "unit": "nM"}, {"measurement": "Ki", "setting": "[3]", "value": 8460, "unit": "nM"}]}
{"smiles": "COc1ccc(S(=O)(=O)n2c(C)c(CC(=O)O)c3cc(F)ccc32)cc1", "values": [{"measurement": "IC50", "setting": "[1]", "value": 318, "unit": "nM"}, {"measurement": "Ki", "setting": "[2]", "value": 299, "unit": "nM"}, {"measurement": "Ki", "setting": "[3]", "value": 7710, "unit": "nM"}]}
{"smiles": "Cc1c(CC(=O)O)c2cc(F)ccc2n1S(=O)(=O)c1ccc(F)cc1", "values": [{"measurement": "IC50", "setting": "[1]", "value": 158, "unit": "nM"}, {"measurement": "Ki", "setting": "[2]", "value": 71, "unit": "nM"}, {"measurement": "Ki", "setting": "[3]", "value": "> 10000", "unit": "nM"}]}
{"smiles": "O=C(O)C[C@@H]1CCn2c1c(Sc1ccc(Cl)cc1)c1ccc(F)cc12", "values": [{"measurement": "Ki", "setting": "[2]", "value": 0.8, "unit": "nM"}]}
{"smiles": "Cc1c(CC(=O)O)c2cc(F)ccc2n1S(=O)(=O)c1cc(Cl)ccc1Cl", "values": [{"measurement": "IC50", "setting": "[1]", "value": 44, "unit": "nM"}, {"measurement": "Ki", "setting": "[2]", "value": 19, "unit": "nM"}, {"measurement": "Ki", "setting": "[3]", "value": 1870, "unit": "nM"}]}
{"smiles": "COc1ccc2c(c1)c(CC(=O)O)c(C)n2C(=O)c1ccc(Cl)cc1", "note": "[INDOMETHACIN]", "values": [{"measurement": "Ki", "setting": "[10]", "value": 8000, "unit": "nM"}, {"measurement": "EC50", "setting": "[11]", "value": 50, "unit": "nM"}]}
{"smiles": "CSc1ccc(C=C2C(C)=C(CC(=O)O)c3cc(F)ccc32)cc1", "note": "[SULINDAC SULFIDE]", "values": [{"measurement": "Ki", "setting": "[2]", "value": 3500, "unit": "nM"}]}
